Source: PubChem (Broad Institute)
This is one part of a sample in which hits are shown more often than they occur.
IDH1 mut inh – IDH1 R132H (human) inhibition; O75874; IDH1 R132H reductase, diaphorase/resazurin fluorescence, 60 min; inhibition, % at 10 µM; hit rate 0.18% among 70,000; in the data active = inhibition above about 34%; inconclusive = no clear call, values can overlap the other calls; inactive = below about 11%;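 also: 0% = DMSO and 100% = no enzyme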
Target sequence (O75874 whole entry R132H): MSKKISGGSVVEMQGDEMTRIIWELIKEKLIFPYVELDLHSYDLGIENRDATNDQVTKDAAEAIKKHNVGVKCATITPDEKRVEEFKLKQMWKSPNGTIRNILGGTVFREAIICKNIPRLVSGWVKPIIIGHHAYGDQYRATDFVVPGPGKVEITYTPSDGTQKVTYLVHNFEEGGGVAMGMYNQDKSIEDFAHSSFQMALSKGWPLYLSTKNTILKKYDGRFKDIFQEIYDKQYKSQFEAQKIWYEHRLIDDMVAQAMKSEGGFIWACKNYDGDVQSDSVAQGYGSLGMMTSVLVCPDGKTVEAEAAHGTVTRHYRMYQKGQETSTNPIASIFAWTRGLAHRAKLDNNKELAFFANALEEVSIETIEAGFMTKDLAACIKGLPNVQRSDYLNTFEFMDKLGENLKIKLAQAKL
GASC1 inh – blocks human GASC-1 (KDM4C) demethylase activity; GST-KDM4C 2-372, H3K9me3 peptide, LANCE TR-FRET; hit rate 0.15% among 96,000; inhibition, % at 12.5 µM; Q9H3R0;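 active = mean replicate inhibition above about 25%, with at least 55% of replicates also reaching it, limit read from the data, passing the limit was not always enough; inconclusive = only one of those two conditions met; inactive = neither condition met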
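material = GST-tagged GASC-1 (JMJD2C) catalytic fragment, aa 2-372 | amount = enzyme final amount 10 nM | medium = HEPES buffer, pH 7.5, plus ascorbate | also added = H3K9me3 peptide substrate, Fe(II), 2-oxoglutarate | dosing = single dose | times = 30 min demethylation and 1 h detection at room temperature | detection = LANCE TR-FRET | read-out basis = Fall in 671/618 emission ratio as inhibition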
T cruzi growth-1 – T. cruzi proliferation inhibition; inhibition, % at 8.34 µM; hit rate 5.9% among 77,000; T. cruzi beta-gal in NIH3T3, GalScreen luminescence, 90 h; AID 624255;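 active = mean inhibition above about 93%, with at least 55% of replicates each passing it, limit read from the data, passing the limit was not always enough; inconclusive = only one of those two conditions holds; inactive = neither condition holds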
T cruzi growth-2 – blocks T. cruzi growth in NIH3T3 host cells. shares compounds with T cruzi growth-1. T. cruzi beta-gal in NIH3T3, GalScreen luminescence, 90 h. inhibition, % at 8.35 µM. hit rate 72% among 5,600. AID 651739;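 active = mean replicate inhibition above about 95% and at least 55% of replicates individually reaching it, limit read from the data; inconclusive = only one of the two criteria is met; inactive = neither criterion is met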
T cruzi growth-3 – inhibitors of T. cruzi proliferation | shares compounds with T cruzi growth-1 | T. cruzi beta-gal in NIH3T3, GalScreen luminescence, 90 h | inhibition, % at 2.09 µM | hit rate 21% among 5,600 | AID 651740;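 active = mean inhibition above about 95%, with at least 55% of replicates also reaching it, limit read from the data; inconclusive = meets just one of the two conditions; inactive = meets neither condition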;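 also: plate controls were neutral control median for no effect and positive control median for full effect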
NIH3T3 tox – kills mouse NIH/3T3 fibroblasts; NIH/3T3 viability, CellTiter-Glo ATP luminescence, 90 h; AID 651742; hit rate 14% among 5,600; shares compounds with T cruzi growth-1; cytotoxicity (signal decrease), % at 8.35 µM;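 active = mean signal decrease across replicates above about 35% based on untreated-well scatter, with enough replicates individually passing, limit read from the data; inconclusive = no rule stated though some were filed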;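 also: 0% = median of neutral control wells and 100% = median of positive control wells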
3T3 cytotox 2 – kills mouse NIH/3T3 fibroblasts. shares compounds with T cruzi growth-1. NIH/3T3 viability, CellTiter-Glo ATP luminescence, 90 h. inhibition, % at 24.9 µM. hit rate 56% among 5,600. AID 651744;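 active = mean loss of cell viability signal at or above a set limit, and enough replicates individually reaching it; inconclusive = meets only the mean limit or only the replicate share; inactive = meets neither condition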;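 also: 0% = median of neutral control wells and 100% = median of positive control wells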
An asterisk follows results filed as active; ? = inconclusive; . = not tested or not shown; + = active, no number; ! = a repeat was not active.

SMILES	IDH1 mut inh	GASC1 inh	T cruzi growth-1	T cruzi growth-2	T cruzi growth-3	NIH3T3 tox	3T3 cytotox 2
CCn1c(SCC(=O)Nc2ccccc2F)nnc1-c1cccc(N)c1	0.3	.	.	.	.	.	.
C[C@H]1CN([C@@H](C)CO)S(=O)(=O)c2ccc(C#CC3CC3)cc2O[C@@H]1CN(C)Cc1ccccc1	0.1	-2.6	111.3*	99.7*	92.5	-12.1	104.5*
C[C@H](CO)N1C[C@H](C)[C@H](CN(C)S(=O)(=O)c2ccc(Cl)cc2)OCCCC[C@H](C)Oc2ccc(NS(=O)(=O)c3cccs3)cc2C1=O	.	0.5	111.1*	96.9*	44.8	-24.5	-46.1
CC(=O)c1cccc(NC(=O)CCN2C(=O)C3CC=C(Cl)CC3C2=O)c1 (configuration not stated)	-0.2	.	.	.	.	.	.
O=C(C[C@@H]1CC[C@H]2[C@@H](COC[C@H](O)CN2C(=O)Nc2cccc(Cl)c2)O1)NCc1ccccc1F	.	-0.7	119.3*	60.6	-20.1	3.9	23.8
COc1cccc(S(=O)(=O)N2C[C@@H](O)COC[C@@H]3O[C@@H](CC(=O)N4CCOCC4)CC[C@H]32)c1	.	1.5	8.0	.	.	.	.
O=C(NO)c1ccc(C(=O)N/N=C/c2ccc(Br)o2)cc1	-0.4	.	.	.	.	.	.
OC[C@H]1[C@@H](c2ccc(-c3ccccc3)cc2)[C@H]2CN(Cc3cncnc3)CCCCN21	.	1.1	62.2	.	.	.	.
O=C(C[C@@H]1CC[C@@H]2[C@H](COC[C@@H](O)CN2CCC(F)(F)F)O1)NCC1CC1	.	-0.8	25.7	.	.	.	.
C[C@@H]1CCCCO[C@H](CN(C)S(=O)(=O)c2cccs2)[C@@H](C)CN([C@H](C)CO)C(=O)c2cc(NC(=O)Nc3ccc(F)cc3)ccc2O1	.	5.2	-18.3	.	.	.	.
C[C@@H]1CN([C@H](C)CO)S(=O)(=O)c2ccc(C#Cc3ccccc3)cc2O[C@H]1CN(C)C(=O)Cc1ccccn1	-0.2	-0.3	?	100.0*	24.3	24.1	84.8*
C[C@H](CO)N1C[C@H](C)[C@H](CN(C)S(=O)(=O)c2cccs2)OCCCC[C@H](C)Oc2ccc(NC(=O)Nc3ccc(F)cc3)cc2C1=O	2.1	-1.3	91.7	.	.	.	.
CCCCCCCCCCCCC/C=C/C(O)C(CO)NC(C)=O (configuration not stated)	0.2	.	.	.	.	.	.
O=C(Nc1cccc(C(F)(F)F)c1)c1cc([N+](=O)[O-])ccc1NCc1cccnc1	-0.2	.	.	.	.	.	.
COc1ccc(-c2oc3cc(OC)c(OC)c(O)c3c(=O)c2OC)cc1OC	0.2	.	.	.	.	.	.
C[C@H]1CN([C@@H](C)CO)C(=O)c2c(c3ccccc3n2C)-c2ccccc2CO[C@@H]1CN(C)Cc1cccnc1	.	3.3	75.9	.	.	.	.
C[C@H](CO)N1C[C@H](C)[C@@H](CN(C)C(=O)Nc2ccccc2)Oc2cc(C#C[C@@H](C)O)ccc2S1(=O)=O	.	.	63.2	.	.	.	.
O=C(Nc1ccccc1)N1CCCCN2[C@@H](CO)[C@H](c3ccc(C4=CCCCC4)cc3)[C@@H]2C1	.	-0.3	?	87.4	91.0	116.2*	104.6*
CO[C@@H]1CN(C)C(=O)c2cc(NS(=O)(=O)c3ccccc3)ccc2OC[C@@H](C)N(Cc2nccs2)C[C@@H]1C	-0.1	-0.1	35.1	.	.	.	.
CC(C)CC#Cc1ccc2c(c1)O[C@@H](CN(C)CC1CCOCC1)[C@@H](C)CN([C@@H](C)CO)S2(=O)=O	-6.6	-0.4	?	110.3*	?	25.5	105.1*
N#C[C@H]1[C@@H](c2ccc(C3=CCCCC3)cc2)[C@H](CO)N1C(=O)c1cccc(F)c1	.	-1.1	94.0	.	.	.	.
O=S(=O)(c1ccc(F)cc1)N1CCCCN2[C@H](C1)[C@H](c1ccc(-c3ccccc3)cc1)[C@@H]2CO	.	0.1	64.2	.	.	.	.
CC(Oc1ccc(Br)cc1)C(=O)NCc1ccco1 (configuration not stated)	1.7	.	.	.	.	.	.
Cc1cc(Br)c(NC(=O)CSc2nnc(-c3ccccc3)o2)cc1C	0.2	.	.	.	.	.	.
COc1ccc(NC(=O)N2CCCCN3[C@@H](CO)[C@H](c4ccc(C#Cc5ccccc5)cc4)[C@@H]3C2)cc1	.	.	67.2	.	.	.	.
SMILES	IDH1 mut inh	GASC1 inh	T cruzi growth-1	T cruzi growth-2	T cruzi growth-3	NIH3T3 tox	3T3 cytotox 2
O=C(Cn1cnc2scc(-c3ccccc3)c2c1=O)Nc1cc(Cl)cc(Cl)c1	0.0	.	.	.	.	.	.
COc1ccc(Br)c(/C=N/NC(=O)c2cccc(C(=O)NO)c2)c1	-0.2	.	.	.	.	.	.
C[C@@H]1CN([C@H](C)CO)C(=O)c2cc(C#Cc3ccc(F)cc3)cnc2O[C@H]1CN(C)C(=O)Nc1ccc(F)cc1	0.0	-1.9	8.4	.	.	.	.
C[C@@H]1CCCCO[C@@H](CN(C)C(=O)Nc2cccc3ccccc23)[C@@H](C)CN([C@@H](C)CO)C(=O)c2cc(N(C)C)ccc2O1	-0.1	-1.9	56.7	.	.	.	.
COc1ccc(CN(C)C[C@H]2OCCCC[C@H](C)Oc3ccc(NC(=O)Nc4ccc(OC)cc4)cc3C(=O)N([C@H](C)CO)C[C@@H]2C)cc1	.	0.6	42.3	.	.	.	.
CC(C)(C)c1ccc(-c2nnc(SCC(=O)Nc3ccccc3)n2-c2ccccc2)cc1	0.4	.	.	.	.	.	.
N#C[C@@H]1[C@H](c2ccc(C3=CCCCC3)cc2)[C@@H](CO)N1C(=O)NC1CCCC1	.	4.8	.	.	.	.	.
CCCC1=CC(=O)C(O)C1O (configuration not stated)	-0.1	.	.	.	.	.	.
C[C@H](CO)N1C[C@H](C)[C@H](CN(C)S(=O)(=O)c2ccc(Cl)cc2)OCCCC[C@H](C)Oc2ccc(N(C)C)cc2C1=O	0.4	-0.9	100.2*	109.7*	47.1	2.7	12.4
O=C(c1ccc(F)cc1)N1CCCCN2[C@H](CO)[C@H](c3ccc(/C=C/c4ccccc4)cc3)[C@H]2C1	.	-1.2	60.9	.	.	.	.
C[C@H]1CN([C@@H](C)CO)S(=O)(=O)c2ccc(/C=C/c3ccccc3)cc2O[C@@H]1CN(C)C(=O)Nc1cccc(F)c1	2.2	0.6	125.3*	95.1*	100.3*	?	47.1*
C[C@@H]1CCCCO[C@H](CN(C)C(=O)Nc2ccc(C(F)(F)F)cc2)[C@@H](C)CN([C@H](C)CO)C(=O)c2cc(NS(=O)(=O)c3ccc(F)cc3)ccc2O1	3.6	-0.1	100.0*	109.3*	49.4	-10.7	-11.3
C[C@@H]1CCCCO[C@H](CN(C)C(=O)Nc2cccc3ccccc23)[C@H](C)CN([C@@H](C)CO)C(=O)c2cc(NC(=O)Cc3ccccc3)ccc2O1	2.5	-2.6	107.3*	103.1*	57.1	0.2	-7.5
